Source: PubChem BioAssay
Most compounds without a hit are left out; they make up all but 5.8% or so of the library.
T cruzi growth-1 = T. cruzi intracellular proliferation inhibitors, primary screen, cell-based, beta-gal Tulahuen parasites, NIH3T3 host, luminescence | T. cruzi beta-gal in NIH3T3, GalScreen luminescence, 90 h | inhibition, % at 8.34 µM | 5.9% of 77,000 active;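 active means mean inhibition above about 93%, with at least 55% of replicates each passing it, limit read from the data, passing the limit was not always enough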
KDM4C inh = inhibitors of GASC-1 (KDM4C) histone demethylase, primary screen, biochemical, single concentration HTS; Lysine-specific demethylase 4C (Homo sapiens), Q9H3R0; GST-KDM4C 2-372, H3K9me3 peptide, LANCE TR-FRET; inhibition, % at 12.5 µM; 0.15% of 96,000 active;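 active means mean replicate inhibition above about 25%, with at least 55% of replicates also reaching it, limit read from the data, passing the limit was not always enough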
Target sequence (Q9H3R0 2-372 limits assumed): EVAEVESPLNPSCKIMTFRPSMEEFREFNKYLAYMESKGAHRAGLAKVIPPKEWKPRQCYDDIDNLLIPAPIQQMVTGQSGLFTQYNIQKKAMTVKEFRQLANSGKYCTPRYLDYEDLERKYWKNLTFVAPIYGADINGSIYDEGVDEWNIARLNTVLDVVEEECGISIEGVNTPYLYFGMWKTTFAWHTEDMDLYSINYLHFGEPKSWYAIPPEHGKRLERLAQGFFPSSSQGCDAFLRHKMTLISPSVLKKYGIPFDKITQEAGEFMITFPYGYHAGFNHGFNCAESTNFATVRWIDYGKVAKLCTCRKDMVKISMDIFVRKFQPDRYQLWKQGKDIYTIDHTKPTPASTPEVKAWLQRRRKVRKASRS
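System – N-terminal GST-fused human GASC-1 (KDM4C) fragment, residues 2-372 · Input – enzyme final amount 10 nM · Technique – LANCE TR-FRET, Eu antibody, ULight-streptavidin, EDTA, ex 340 nm, em 618/671 nm · Medium – HEPES buffer, pH 7.5, plus ascorbate · Incubation – enzyme reaction 30 min, then detection 60 min, both room temperature · Reagent – H3K9me3 peptide with Fe(II)/2OG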
Pf Dd2 inh = P. falciparum Dd2 growth inhibitors, primary screen, SYBR Green fluorescence, single dose replicates; 72 h; active compounds read low; activity change, % at 10 µM; 2.3% of 94,000 active; in the data active means activity change below about -80%
IDH1 mut inh = inhibitors of IDH1 R132H reductase, primary screen, biochemical, plate reader, single point; Isocitrate dehydrogenase [NADP] cytoplasmic (Homo sapiens), O75874; diaphorase/resazurin fluorescence, 60 min; inhibition, % at 10 µM; 0.18% of 70,000 active; in the data active means inhibition above about 34%;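 further: 0% = DMSO and 100% = no enzyme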
T cruzi growth-2 = T. cruzi intracellular proliferation inhibitors, confirmation, cell-based, NIH3T3 host, beta-gal parasite, luminescence, cherry-pick. shares compounds with T cruzi growth-1. 72% of 5,600 active. AID 651739, 2012. T. cruzi beta-gal in NIH3T3, GalScreen luminescence, 90 h. inhibition, % at 8.35 µM;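 active means mean replicate inhibition above about 95% and at least 55% of replicates individually reaching it, limit read from the data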
T cruzi growth-3 = inhibitors of intracellular T. cruzi replication, confirmation, NIH3T3 host cells, beta-gal parasites, cherry-pick, set 2. shares compounds with T cruzi growth-1. AID 651740, 2012. inhibition, % at 2.09 µM. T. cruzi beta-gal in NIH3T3, GalScreen luminescence, 90 h. 21% of 5,600 active;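 active means mean inhibition above about 95%, with at least 55% of replicates also reaching it, limit read from the data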;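 further: plate controls were neutral control median for no effect and positive control median for full effect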
NIH3T3 tox = cytotoxicity in mouse NIH/3T3 fibroblasts, confirmation, cytotoxicity control for T. cruzi proliferation inhibitor project, cell-based, cherry-pick, single point; shares compounds with T cruzi growth-1; NIH/3T3 viability, CellTiter-Glo ATP luminescence, 90 h; cytotoxicity (signal decrease), % at 8.35 µM; 14% of 5,600 active; AID 651742, 2012;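 active means mean signal decrease across replicates above about 35% based on untreated-well scatter, with enough replicates individually passing, limit read from the data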;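 further: 0% = median of neutral control wells and 100% = median of positive control wells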
3T3 cytotox 2 = NIH/3T3 fibroblast cytotoxicity, confirmation, cytotoxicity control, cell-based, cherry-pick, single point, set 2; shares compounds with T cruzi growth-1; NIH/3T3 viability, CellTiter-Glo ATP luminescence, 90 h; inhibition, % at 24.9 µM; 56% of 5,600 active; AID 651744, 2012;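 active means mean loss of cell viability signal at or above a set limit, and enough replicates individually reaching it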;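 further: 0% = median of neutral control wells and 100% = median of positive control wells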
* marks the source's active call; other numbers are inactive results.

What do the screens show for `CC(=O)N1CC2(C1)[C@@H](c1ccccc1)[C@@H](CO)N2Cc1ccccc1F`?
Pf Dd2 inh: -4

Results for COc1ccccc1S(=O)(=O)N(C)C[C@H]1Oc2cc(/C=C/c3ccccc3)ccc2S(=O)(=O)N([C@@H](C)CO)C[C@@H]1C ?
T cruzi growth-1: 128*; KDM4C inh: 5; Pf Dd2 inh: -58; IDH1 mut inh: -1; T cruzi growth-2: 100*; T cruzi growth-3: 101*; NIH3T3 tox: inconclusive; 3T3 cytotox 2: 39*

What do the screens show for `C[C@H](CO)N1C[C@H](C)[C@H](CN(C)S(=O)(=O)c2cccs2)Oc2ccc(NC(=O)Nc3ccc(C(F)(F)F)cc3)cc2C1=O`?
T cruzi growth-1: 115*; KDM4C inh: 0; Pf Dd2 inh: 3; T cruzi growth-2: 103*; T cruzi growth-3: 59; NIH3T3 tox: 16; 3T3 cytotox 2: 100*

Results for C[C@@H]1CN([C@@H](C)CO)C(=O)c2cc(NC(=O)Cc3cn(C)c4ccccc34)ccc2O[C@H]1CN(C)S(=O)(=O)c1cccs1 ?
T cruzi growth-1: 54; KDM4C inh: 8; Pf Dd2 inh: -32

How did C[C@H](CO)N1C[C@H](C)[C@@H](CN(C)S(=O)(=O)c2ccc(F)cc2)Oc2cc(-c3cccc(F)c3)ccc2S1(=O)=O do in these assays?
T cruzi growth-1: 118*; KDM4C inh: -2; Pf Dd2 inh: -71; T cruzi growth-2: 97*; T cruzi growth-3: 104*; NIH3T3 tox: 39*; 3T3 cytotox 2: 42*

What do the screens show for `C[C@@H]1CN([C@@H](C)CO)C(=O)Cc2cc(NC(=O)Nc3cccc4ccccc34)ccc2O[C@H]1CN(C)Cc1ccc2c(c1)OCO2`?
T cruzi growth-1: 109*; KDM4C inh: -1; Pf Dd2 inh: -7; IDH1 mut inh: 0; T cruzi growth-2: 110*; T cruzi growth-3: 70; NIH3T3 tox: 29; 3T3 cytotox 2: -2

Results for Cc1ccc2oc(C(=O)Nc3sc4c(c3C(=O)NCc3ccco3)CCC4)c(C)c2c1 ?
IDH1 mut inh: 0

How did C[C@@H]1CN([C@@H](C)CO)S(=O)(=O)c2ccc(/C=C/c3ccccc3)cc2O[C@@H]1CN(C)Cc1ccccc1 do in these assays?
T cruzi growth-1: 100*; KDM4C inh: -1; Pf Dd2 inh: -7; IDH1 mut inh: 0; T cruzi growth-2: 97*; T cruzi growth-3: 110*; NIH3T3 tox: 17; 3T3 cytotox 2: 81*

How did COC(=O)c1cc(NC(=O)COc2ccccc2OC)cc(C(=O)OC)c1 do in these assays?
IDH1 mut inh: -1

Results for CC(=O)NC[C@H]1[C@H](c2ccc(-c3cccnc3)cc2)[C@H](CO)N1C(=O)C1CC1 ?
T cruzi growth-1: 111*; KDM4C inh: -2; Pf Dd2 inh: 1; T cruzi growth-2: 9; T cruzi growth-3: -35; NIH3T3 tox: -3; 3T3 cytotox 2: 0

What do the screens show for `Cc1ccc(-c2ccc([C@@H]3[C@H]4CN(S(=O)(=O)c5cccc(C)c5)CCCCN4[C@H]3CO)cc2)cc1`?
T cruzi growth-1: inconclusive; Pf Dd2 inh: -4; T cruzi growth-2: 104*; T cruzi growth-3: 83; NIH3T3 tox: 21; 3T3 cytotox 2: 46*
